Experimental data from different studies.
Lines come from different studies, so protocols differ.

c1cnc2ccc(Nc3nc(NC4CC4)c4nc[nH]c4n3)cc2c1
Tmax (human; plasma; oral; 400 mg/m²; patients): 6.5 h

C#C[C@]1(COP(=O)(O)OP(=O)(O)OP(=O)(O)O)O[C@@H](n2cnc3c(N)nc(F)nc32)C[C@@H]1O
Tmax (human; plasma; oral; 400 mg; single dose): 12.1 h

COc1ccc([C@@H]2CN(C(=O)[C@@H](O)CO)C[C@@]2(C)[C@@H](C)O)cc1OC1CN(c2ccc(C)cn2)C1
Tmax (human; plasma; oral; 0.1 mg; single dose, healthy volunteers): 1 h

C/C(=C\c1csc(C)n1)[C@@H]1C[C@@H]2O[C@]2(C)CCC[C@H](C)[C@H](O)[C@@H](C)C(=O)C(C)(C)[C@@H](O)CC(=O)N1
Tmax (human; plasma; intravenous; 20 mg/m²; patients): 1 h

C[C@@H](Nc1cc(F)cc(F)c1)c1cc(C(=O)N(C)C)cc2c(=O)cc(N3CCOCC3)oc12
Tmax (human; plasma; oral; 180 mg; single dose, patients): 1.98 h

CO[C@@H]1[C@H](OC(=O)N2CC(CCN3CCOCC3)C2)CC[C@]2(CO2)[C@H]1[C@@]1(C)O[C@@H]1CC=C(C)C
Tmax (human; plasma; subcutaneous; 1.2 mg; single dose, healthy volunteers): 0.25 h

O=C(Nc1c(Cl)cncc1Cl)c1ccc(OC(F)F)c(OCC2CC2)c1
Tmax (human; plasma; oral; 0.25 mg; single dose): 0.75 h

CC(=O)Oc1ccccc1C(=O)O
Tmax (human; plasma; oral; 650 mg; healthy volunteers): 2.5 h

CNCC[C@H](Oc1cccc2ccccc12)c1cccs1
Tmax (female human; plasma; oral; 30 mg; multiple doses, once daily): 4.7 h

C#Cc1cccc(Nc2ncnc3cc(OCCOC)c(OCCOC)cc23)c1
Tmax (human; plasma; oral; 50 mg; patients): 4 h

Oc1cc(O)c2c(c1)O[C@@H](c1ccc(O)c(O)c1)[C@@H](O)C2
Tmax (human; plasma; oral; 30 mg; single dose): 1 h

Nc1cc(C(F)(F)F)c(-c2cc(N3CCOCC3)nc(N3CCOCC3)n2)cn1
Tmax (human; plasma; oral; 25 mg/day; patients): 1 h

CC(C)(O)c1ccccc1-c1ccc2[nH]c(/C=C/c3ccc(C(F)(F)F)cc3)nc2c1
Tmax (male human; plasma; oral; 5 mg; single dose, fasted): 3.95 h

C[C@@]1(c2cc(NC(=O)c3ccc(C#N)cn3)ccc2F)C=CSC(N)=N1
Tmax (human; plasma; oral; 150 mg; single dose): 1.5 h

FC(F)(F)c1ccc(CNc2ccc(Cc3c[nH]c4ncc(Cl)cc34)cn2)cn1
Tmax (human; plasma; oral; 600 mg; single dose, healthy volunteers): 2.5 h

CS(=O)(=O)CCC#N
Tmax (human; plasma; oral; 1000 mg; single dose, fasted): 1.5 h

COc1cc(N2CCC(N3CCN(C)CC3)CC2)ccc1Nc1ncnc(Nc2ccccc2S(=O)(=O)C(C)C)n1
Tmax (human; plasma; oral; 75 mg; multiple doses, patients): 3.32 h

CCc1nc2c(C)cc(N3CCN(CC(=O)N4CC(O)C4)CC3)cn2c1N(C)c1nc(-c2ccc(F)cc2)c(C#N)s1
Tmax (human; plasma; oral; 600 mg; single dose, fed, healthy volunteers): 3.5 h

CCO[C@H]1CCN(Cc2c(OC)cc(C)c3[nH]ccc23)[C@H](c2ccc(C(=O)O)cc2)C1
Tmax (human; plasma; oral; 50 mg; multiple doses, twice daily, patients): 2 h

CC(C)n1cc(C#N)c2cc(-n3cc(C(=O)O)cn3)ccc21
Tmax (human; plasma; oral; 50 mg; single dose, fasted, healthy volunteers): 3 h

NS(=O)(=O)NCCNc1nonc1C(=NO)Nc1ccc(F)c(Br)c1
Tmax (human; plasma; oral; 400 mg; multiple doses, twice daily, steady state, patients): 2 h

CC(C)[C@H](N)C(=O)NCCCS(=O)(=O)O
Tmax (human; plasma; oral; 256.5 mg; multiple doses, twice daily, fasted): 0.5 h

CC(C)[C@](O)(c1ccc2cc(OC(F)F)c(OC(F)F)cc2c1)c1c[nH]nn1
Tmax (female human; plasma; oral; 450 mg; single dose): 1.9 h

Cn1cc(-c2ccc(S(=O)(=O)[C@@H]3C[C@@H](C(=O)NC4(C#N)CC4)N(C(=O)C4(C(F)(F)F)CC4)C3)c(C(F)(F)F)c2)cn1
Tmax (human; plasma; oral; 3 mg; single dose, fasted, healthy volunteers): 5 h

CCc1nc(C(N)=O)c(Nc2ccc(N3CCC(N4CCN(C)CC4)CC3)c(OC)c2)nc1NC1CCOCC1
Tmax (human; plasma; oral; 120 mg; multiple doses, patients): 3.03 h

CC(C)(Sc1ccncc1-c1ccc(C#N)c2ccccc12)C(=O)O
Tmax (male human; plasma; oral; 40 mg; single dose, fasted, healthy volunteers): 0.75 h

Cc1nc(NC(=O)N2CCC[C@H]2C(N)=O)sc1-c1ccnc(C(C)(C)C(F)(F)F)c1
Tmax (human; plasma; oral; 180 mg; patients): 2.46 h

C=CC(=O)N(C)CCOc1c(N)ncnc1-c1cc(F)cc(NC(=O)c2ccc(C3CC3)cc2F)c1C
Tmax (human; blood; oral; 15 mg; single dose, healthy volunteers): 0.5 h

CO[C@H]1/C=C\C=C(/C)C(=O)NC2=CC(=O)C(NCCN(C)C)=C(C[C@@H](C)C[C@H](OC)[C@H](O)[C@@H](C)/C=C(\C)[C@@H]1OC(N)=O)C2=O
Tmax (human; plasma; intravenous; 27 mg/m²; patients, infusion): 0.9 h

COC(=O)N[C@@H](C)CNc1nccc(-c2cn(C(C)C)nc2-c2cc(Cl)cc(NS(C)(=O)=O)c2F)n1
Tmax (human; plasma; oral; 50 mg; single dose): ~1.5 h

CC(C)n1nc(-c2ccc3oc(N)nc3c2)c2c(N)ncnc21
Tmax (human; plasma; oral; 3 mg; multiple doses, once daily, patients): 0.97 h
